# High-throughput results: PubChem BioAssay, several laboratories
# An excerpt weighted towards active compounds, which were near 1.1% of everything screened.
# FAS TE block: inhibitors of human fatty acid synthase thioesterase domain | recombinant FAS-TE, OMFH fluorogenic substrate, fluorescence endpoint | inhibition, % at 15 µM | actives 0.67% (n = 360,000);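 active means compounds whose normalised, plate-corrected inhibition of enzyme fluorescence in the single-dose primary screen is 50% or more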;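 further: 0% = DMSO with enzyme and 100% = substrate without enzyme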
# SENP1 inh: SENP1 (human) catalytic domain inhibition | Q9P0U3 | recombinant SENP1 catalytic domain, CyPet-SUMO1-YPet FRET cleavage | actives 0.21% (n = 360,000) | AID 624204 | inhibition, % at 10 µM;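 active means inhibition at least 30% at 10 µM, raw YFP signal under a set limit, fluorescence ratio 0.5 to 1.5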;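 further: 0% = enzyme with DMSO and 100% = no enzyme wells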
# Target sequence (Q9P0U3 419-644 limits assumed): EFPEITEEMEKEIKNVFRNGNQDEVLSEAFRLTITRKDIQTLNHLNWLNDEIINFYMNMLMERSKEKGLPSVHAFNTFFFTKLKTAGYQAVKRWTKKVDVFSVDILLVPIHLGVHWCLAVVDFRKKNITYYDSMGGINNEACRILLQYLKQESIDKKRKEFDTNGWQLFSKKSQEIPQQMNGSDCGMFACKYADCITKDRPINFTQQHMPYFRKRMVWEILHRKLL
#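 system = hSENP1 catalytic domain, recombinant | reagent = SFCypet-SUMO1-SFYpet substrate at 25 nM | doses = one dose per compound, 10 µM, 0.5% DMSO | incubation = enzyme reaction for 50 min at room temperature, dark | measured by = FRET, CFP and YFP emission | controls = no-enzyme low, enzyme-DMSO high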
# ABCB6 inh 2: human ABCB6 transporter inhibition. K562-ABCB6 porphyrin accumulation, flow cytometry, 1 h; hits give low values. fluorescence ratio to DMSO, % at 10 µM. actives 0.19% (n = 360,000);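 active means fluorescence ratio to DMSO below 75%, the collection mean minus 3 SD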;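 further: signal is porphyrin accumulated inside mitochondria; 100% equals median channel fluorescence of DMSO control wells; lower ratio means ABCB6 inhibition with less porphyrin fluorescence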
# iPSC survival up: enhancers of human iPSC single-cell survival | survival enhancement, % at 20 µM | hiPSC single-cell survival, ATPlite luminescence; 100% = ROCK inhibitor wells, 0% = DMSO | actives 0.044% (n = 360,000); in the data active means survival enhancement above about 18%;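 further: cells exposed to compounds for 16 hours before the ATP read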
# FAS-TE conf: confirmation of human fatty acid synthase thioesterase inhibitors; recombinant FAS-TE, OMFH fluorogenic substrate, fluorescence; inhibition, % at 15 µM; shares compounds with FAS TE block; actives 45% (n = 2,300); AID 624325;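 active means compounds inhibiting the enzyme by at least 50% at 15 µM in any one of the replicates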;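 further: 0% = enzyme with DMSO only and 100% = wells lacking enzyme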
# * marks the source's active call; other numbers are inactive results; . = not tested or not shown.
SMILES,FAS TE block,SENP1 inh,ABCB6 inh 2,iPSC survival up,FAS-TE conf
CCc1noc(C)c1C(=O)OCC(=O)Nc1ccccc1SC,-2,3,93,0,.
CC(C)(C)C(=O)OCc1ccc(C2=CC(=O)CC(C)(C)C2=O)cc1,82*,-1,93,-1,82*
O=C(NCCCc1ccccc1)c1cccc([N+](=O)[O-])c1,67*,3,97,-1,51*
CCNC(=O)N1C(=O)C2(OCCO2)c2ccccc21,-6,2,101,-1,.
O=C(Nc1ccc(Cl)c([N+](=O)[O-])c1)C(Sc1ccccc1)c1ccccc1 (stereo not drawn),44,3,97,-1,.
C=CC[C@H](CC(=O)OC(C)(C)C)C(=O)OC[C@H]1CCCN1C(=O)[C@H](CC=C)CC(=O)NCCO,-14,0,98,0,.
COc1ccc(NC(=O)CN(c2ccc([N+](=O)[O-])cc2)S(=O)(=O)c2ccccc2)c(OC)c1,70*,1,100,-1,68*
O=C(c1ccc(Cl)cc1)c1cc([N+](=O)[O-])ccc1N1CCOCC1,41,-2,105,0,.
O=C(NC1CCCCCCC1)c1cc([N+](=O)[O-])ccc1Cl,66*,-1,98,-1,65*
O=C(COc1ncnc2ccccc12)Nc1ccc(Cl)c([N+](=O)[O-])c1,68*,1,99,-1,66*
O=[N+]([O-])c1ccc(Sc2nc3ccccc3o2)c([N+](=O)[O-])c1,50*,3,96,-5,49*
COc1ccc(-c2[nH]n(-c3ccc([N+](=O)[O-])cc3)c(=O)c2C=NCc2ccccc2)cc1,54*,19,102,-1,1
CCN1C(=O)[C@H]2[C@@H](c3ccc(C)cc3)N3C(=O)N(c4cccc(Cl)c4)C(=O)[C@@]3(Cc3ccccc3)[C@H]2C1=O,27,0,97,-1,.
CCOc1cc(/C=C/c2ccc3cccc([N+](=O)[O-])c3n2)ccc1O,12,13,88,0,.
C[C@@H]1CCCCO[C@H](CN(C)S(=O)(=O)c2cccs2)[C@@H](C)CN([C@H](C)CO)C(=O)c2cc(NC(=O)Nc3ccc4c(c3)OCO4)ccc2O1,60*,-2,101,-2,11
CCOC(=O)c1cc(-c2ccccc2)sc1NC(=O)C(C)N1C(=O)c2ccccc2C1=O (stereo not drawn),57*,0,94,0,-2
CC(=O)Nc1cc(NC(C)=O)cc(C(=O)OC(C)C(=O)Nc2ccc(S(=O)(=O)N3CCCC3)cc2)c1 (stereo not drawn),-5,-2,101,1,.
Cc1sc2nc(-c3ccco3)oc(=O)c2c1C,29,-24,193,2,.
CCN(CC)C(=O)C1CCCN(c2ccc([N+](=O)[O-])cc2/C=N/NC(=O)c2ccccc2)C1 (stereo not drawn),85*,-5,97,-1,56*
COc1cc(CCc2ccccc2)c(C(=O)O)c(O)c1C/C=C(/C)CCC=C(C)C,87*,1,102,2,59*
CCS(=O)(=O)c1ccc2oc(Nc3ccc(C(C)C)cc3)nc2c1,52*,1,118,15,47*
CCc1ccc(C(=O)COC(=O)c2cc([N+](=O)[O-])ccc2N2CCOCC2)cc1,80*,-1,93,2,80*
CN(C)S(=O)(=O)N1CCN(c2cccc(Cl)c2)CC1,-1,1,95,4,.
N/C(=N\OC(=O)CCCc1ccccc1)c1cccc([N+](=O)[O-])c1,50*,0,97,0,63*
CCOC(=O)C1CCN(C(=O)c2cc3cc4ccc(OC)cc4nc3o2)CC1,46,-2,94,1,.
CCCC(=O)OCCNc1cc(Sc2nc3ccccc3[nH]2)c2nonc2c1[N+](=O)[O-],75*,-28,98,-1,78*
CN(CCc1ccccc1)C(=O)c1[nH]c(C(F)(F)F)nc1-c1ccccc1,-6,1,75,4,.
Cc1cccc(CN2CCN(C3CN(Cc4cn(Cc5ccccc5C(F)(F)F)nn4)S(=O)(=O)C3)CC2)c1 (stereo not drawn),2,-1,97,-3,.
Cc1cc([N+](=O)[O-])nn1Cc1ccc(C(=O)N/N=C/c2ccc(N(C)C)cc2)cc1,3,-4,96,0,.
